Source: ChEMBL document CHEMBL1921671, “Benzisothiazolinone as a useful template for the design of new monoacylglycerol lipase inhibitors: investigation of the target residues and comparison with octhilinone” (Bioorg Med Chem Lett, 2011)
Changes are numbered by the printed parent chain. Active and inactive are the calls of the source. No cut-off for these calls is given here.

Legend:
[1] = system: T1, Monoglyceride lipase (Homo sapiens), Q99685 [C201A,C208A,C242A]; test: Inhibition of human MAGL C201A/C208A/C242A mutant
T1 sequence (whole entry): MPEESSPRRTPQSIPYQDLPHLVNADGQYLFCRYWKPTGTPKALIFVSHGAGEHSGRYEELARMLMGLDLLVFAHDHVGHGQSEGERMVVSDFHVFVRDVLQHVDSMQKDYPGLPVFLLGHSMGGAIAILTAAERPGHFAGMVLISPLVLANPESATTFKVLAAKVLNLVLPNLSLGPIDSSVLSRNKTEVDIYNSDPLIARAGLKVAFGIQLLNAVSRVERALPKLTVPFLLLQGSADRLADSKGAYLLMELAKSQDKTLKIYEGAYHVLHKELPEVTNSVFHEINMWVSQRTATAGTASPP

[2] = Selectivity ratio of IC50 for rat MAGL to IC50 for human MAGL
[3] = system: T2, Monoglyceride lipase (Homo sapiens), Q99685 [C201A]; test: Inhibition of human MAGL C201A mutant
T2 sequence (whole entry): T1 sequence (whole entry) with A208C, A242C

[4] = target: T3, Monoglyceride lipase (Homo sapiens) (UniProt Q99685); test: Inhibition of human recombinant MAGL assessed as [3H]oleoylglycerol hydrolysis preincubated for 10 mins at 37 degC by liquid scintillation counting
T3 sequence (whole entry): T1 sequence (whole entry) with A201C, A208C, A242C
Outline: (§1)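 Purified recombinant human MAGL (5 ng; 50 mM Tris pH 8.0, 0.1% BSA) preincubated with inhibitor at the line's time and temperature. Then incubated 10 min at 37 °C with 2-OG (10 µM final; [3H]-2-OG 50,000 dpm; Tris pH 8.0 with 0.6% BSA). Stopped with ice-cold methanol:chloroform 1:1 and centrifuged. Aqueous-phase radioactivity counted by liquid scintillation. No-enzyme blanks subtracted.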

[5] = target: T3, Monoglyceride lipase (Homo sapiens); test: Inhibition of human recombinant MAGL assessed as [3H]oleoylglycerol hydrolysis preincubated for 10 mins at room temperature by liquid scintillation counting; outline: as §1
[6] = target: T3, Monoglyceride lipase (Homo sapiens); test: Inhibition of human recombinant MAGL assessed as [3H]oleoylglycerol hydrolysis preincubated for 30 mins at 37 degC by liquid scintillation counting; outline: as §1
[7] = system: T4, Monoglyceride lipase (Homo sapiens), Q99685 [C242A]; test: Inhibition of human MAGL C242A mutant
T4 sequence (whole entry): T1 sequence (whole entry) with A201C, A208C

[8] = organism: Homo sapiens; test: Selectivity ratio of IC50 for human recombinant FAAH to IC50 for human recombinant MAGL by liquid scintillation counting of radiolabeled 2-OG hydrolysis
[9] = target: T3, Monoglyceride lipase (Homo sapiens); test: Inhibition of human recombinant MAGL assessed as [3H]oleoylglycerol hydrolysis at 10^-5 M preincubated for 5 mins measured after 15 mins by liquid scintillation counting in the presence of dithiothreitol
[10] = system: T5, Monoglyceride lipase (Homo sapiens), Q99685 [C208A]; test: Inhibition of human MAGL C208A mutant
T5 sequence (whole entry): T1 sequence (whole entry) with A201C, A242C

[11] = target: T3, Monoglyceride lipase (Homo sapiens); test: Inhibition of human recombinant MAGL assessed as inhibition of [3H]oleoylglycerol hydrolysis preincubated for 30 mins at room temperature by liquid scintillation counting; outline: as §1
[12] = organism: Homo sapiens; test: Selectivity ratio of IC50 for human recombinant FAAH to IC50 for human recombinant MAGL by liquid scintillation counting
[13] = target: T3, Monoglyceride lipase (Homo sapiens); test: Inhibition of human recombinant MAGL assessed as [3H]oleoylglycerol hydrolysis at 1 mM after 10 mins by liquid scintillation counting
Outline: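 Single-concentration test at 10^-3 M against purified recombinant human MAGL, 5 ng. Inhibitor preincubated 10 min at 37 °C. [3H]-2-oleoylglycerol at 10 µM final hydrolysed 10 min at 37 °C in 50 mM Tris pH 8.0 with BSA. Reaction quenched with cold methanol/chloroform. Aqueous-layer radioactivity read by scintillation, blanks subtracted, and result expressed as % inhibition.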

[14] = target: T6, Fatty-acid amide hydrolase 1 (Homo sapiens) (UniProt O00519); test: Inhibition of human recombinant FAAH assessed as conversion of [3H]AEA to [3H]ethanolamine at 1 mM after 10 mins by liquid scintillation counting
T6 sequence (whole entry): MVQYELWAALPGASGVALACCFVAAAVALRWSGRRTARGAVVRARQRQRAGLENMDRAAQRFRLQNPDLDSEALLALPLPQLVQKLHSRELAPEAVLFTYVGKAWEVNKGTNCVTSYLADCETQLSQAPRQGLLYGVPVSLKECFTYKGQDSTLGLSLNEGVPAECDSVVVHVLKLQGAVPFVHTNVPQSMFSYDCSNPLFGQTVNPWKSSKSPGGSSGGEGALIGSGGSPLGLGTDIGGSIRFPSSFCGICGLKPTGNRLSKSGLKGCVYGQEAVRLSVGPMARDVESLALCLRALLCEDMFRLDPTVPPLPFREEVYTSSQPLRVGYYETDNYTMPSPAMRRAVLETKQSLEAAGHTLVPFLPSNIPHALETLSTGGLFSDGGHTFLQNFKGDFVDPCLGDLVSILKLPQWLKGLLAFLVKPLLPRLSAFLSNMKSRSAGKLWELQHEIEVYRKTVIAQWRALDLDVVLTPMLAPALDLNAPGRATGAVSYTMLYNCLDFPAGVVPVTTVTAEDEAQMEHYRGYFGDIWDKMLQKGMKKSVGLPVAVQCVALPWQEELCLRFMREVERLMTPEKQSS

[15] = target: T7, Fatty-acid amide hydrolase 1 (Homo sapiens, UniProt O00519); test: Inhibition of human recombinant FAAH assessed as conversion of [3H]AEA to [3H]ethanolamine after 10 mins by liquid scintillation counting
T7 sequence (O00519 whole entry): T6 sequence (whole entry)

[16] = target: T8, Monoglyceride lipase (Homo sapiens, UniProt Q99685); test: Inhibition of human recombinant MAGL assessed as [3H]oleoylglycerol hydrolysis after 10 mins by liquid scintillation counting
T8 sequence (Q99685 whole entry): T1 sequence (whole entry) with A201C, A208C, A242C
Outline: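 Purified recombinant human MAGL, 5 ng, in 50 mM Tris pH 8.0 with 0.1% BSA, preincubated with […]. Substrate [3H]-2-oleoylglycerol at 10 µM final in Tris pH 8.0 with 0.6% BSA. Reaction run 10 min at 37 °C and stopped with ice-cold 1:1 methanol/chloroform, then centrifuged. Aqueous-phase radioactivity counted by liquid scintillation; no-enzyme blanks subtracted.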

[17] = target: T8, Monoglyceride lipase; test: Inhibition of human recombinant MAGL assessed as inhibition of 2-oleoylglycerol hydrolysis preincubated for 10 mins by LC/MS analysis
[18] = target: T9, Monoglyceride lipase (Rattus norvegicus, UniProt Q8R431); test: Inhibition of rat recombinant N-terminal his-tagged MAGL expressed in Escherichia coli DH5alpha assessed as 2-oleoylglycerol hydrolysis after 10 mins by LC/MS analysis
T9 sequence (Q8R431 whole entry): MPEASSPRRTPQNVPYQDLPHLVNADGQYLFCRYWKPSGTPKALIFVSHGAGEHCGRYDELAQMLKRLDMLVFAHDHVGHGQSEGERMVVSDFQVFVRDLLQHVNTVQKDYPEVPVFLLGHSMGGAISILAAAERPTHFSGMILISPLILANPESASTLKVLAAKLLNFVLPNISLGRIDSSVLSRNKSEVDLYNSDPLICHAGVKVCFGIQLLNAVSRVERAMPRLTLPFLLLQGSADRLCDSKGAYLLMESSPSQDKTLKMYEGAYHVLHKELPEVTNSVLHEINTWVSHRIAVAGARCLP

SMILES | Ratio IC50 [12] | inhibition [13] | inhibition [14] | IC50 [15] [µM] | IC50 [16] [µM] | further results
CCCCCCCCN1SCCC1=O | 17.3 | – | – | – | – | inhibition [1]: inactive; Ratio IC50 [2]: 1.5; inhibition [3]: inactive; inhibition [4]: Active; inhibition [5]: Active; inhibition [6]: Active; inhibition [7]: inactive; Ratio IC50 [8]: 53; inhibition [9]: inactive; inhibition [10]: inactive; inhibition [11]: Active
CCCCCCCCN1Cc2ccccc2C1=O | – | inactive | inactive | – | – | –
CCCCCCCCn1c(=O)oc2ccccc21 | – | 26% | – | 129 | – | –
CCCCCCCCn1sccc1=O [OCTHILINONE] | – | – | – | 18.9 | 1.09 | IC50 [17]: 0.14 µM
CCCCCCCCn1oc2ccccc2c1=O | 0.16 | – | – | 44.7 | 275 | –

The next lines start with results.

Ratio IC50 [12] | inhibition [13] | inhibition [14] | IC50 [15] [µM] | IC50 [16] [µM] | SMILES | further results
– | 55% | 43% | – | – | CCCCCCCCOc1nsc2ccccc12 | –
73 | – | – | 30 | 0.41 | O=c1c2ccccc2sn1Cc1ccc(-c2ccccc2)cc1 | –
– | inactive | inactive | – | – | CCCCCCCCN1C(=O)c2ccccc2C1=O | –
– | inactive | 50% | – | – | c1ccc(-c2ccc(COc3nsc4ccccc34)cc2)cc1 | –
0.47 | – | – | 31.6 | 67.9 | CCCCCCCCOc1noc2ccccc12 | –
21.2 | – | – | 35.2 | 1.66 | CCCCCCCCn1sc2ccccc2c1=O | inhibition [1]: inactive; IC50 [17]: 0.66 µM; Ratio IC50 [2]: 11; inhibition [3]: inactive; inhibition [4]: Active; inhibition [5]: Active; inhibition [6]: Active; inhibition [7]: inactive; Ratio IC50 [8]: 53; inhibition [9]: inactive; inhibition [10]: Active; IC50 [18]: 0.059 µM; inhibition [11]: Active
– | 72% | – | 309 | – | CCCCCCCCn1c(=O)sc2ccccc21 | –
